Measured values reported in ChEMBL document CHEMBL1141230, “Synthesis and pharmacology of willardiine derivatives acting as antagonists of kainate receptors” (J Med Chem, 2005).

Tests used:
[1] = molecular target: Glutamate receptor ionotropic, kainate 1 (Rattus norvegicus) (UniProt P22756); experiment: Percentage depression of GLUK5 containing kainate induced depolarization on isolated neonatal rat dorsal root C-fibers at 200 uM; type: functional
[2] = molecular target: Glutamate receptor ionotropic, kainate (Rattus norvegicus); experiment: Displacement of [3H]SYM2081 from kainate receptor in rat brain membrane
[3] = molecular target: T1, Glutamate receptor ionotropic, AMPA (Rattus norvegicus, UniProt P19490+P19491+P19492+P19493); experiment: Displacement of [3H](S)-5-fluorowillardiine from AMPA receptor in rat brain membrane; type: cell membranes
[4] = Inhibitory effect on glutamate-induced calcium influx at homomeric human GLUK5/GLUK2 receptor clone expressed in HEK293 cells; type: functional
Method in brief: (§1)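 HEK293 lines stably coexpressing human GLUK5 with GLUK2 or GLUK6 (GLUK5(R)/GLUK6(Q)), FLIPR calcium assay with concanavalin A present. Antagonist given alone at first addition, then with 100 µM glutamate at second. Curves fit with slope 1, top/bottom fixed at 100%/0%. Kb = IC50/(1+[Glu]/EC50 Glu), glutamate EC50 from curves on same plate.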

[5] = molecular target: Glutamate receptor ionotropic, kainate 2 (Rattus norvegicus, UniProt P42260); experiment: (§2) Displacement of [3H]kainate from rat GLUK6 receptor expressed in HEK293 cells; type: cell-based
Sequence of Glutamate receptor ionotropic, kainate 2 (P42260 whole entry): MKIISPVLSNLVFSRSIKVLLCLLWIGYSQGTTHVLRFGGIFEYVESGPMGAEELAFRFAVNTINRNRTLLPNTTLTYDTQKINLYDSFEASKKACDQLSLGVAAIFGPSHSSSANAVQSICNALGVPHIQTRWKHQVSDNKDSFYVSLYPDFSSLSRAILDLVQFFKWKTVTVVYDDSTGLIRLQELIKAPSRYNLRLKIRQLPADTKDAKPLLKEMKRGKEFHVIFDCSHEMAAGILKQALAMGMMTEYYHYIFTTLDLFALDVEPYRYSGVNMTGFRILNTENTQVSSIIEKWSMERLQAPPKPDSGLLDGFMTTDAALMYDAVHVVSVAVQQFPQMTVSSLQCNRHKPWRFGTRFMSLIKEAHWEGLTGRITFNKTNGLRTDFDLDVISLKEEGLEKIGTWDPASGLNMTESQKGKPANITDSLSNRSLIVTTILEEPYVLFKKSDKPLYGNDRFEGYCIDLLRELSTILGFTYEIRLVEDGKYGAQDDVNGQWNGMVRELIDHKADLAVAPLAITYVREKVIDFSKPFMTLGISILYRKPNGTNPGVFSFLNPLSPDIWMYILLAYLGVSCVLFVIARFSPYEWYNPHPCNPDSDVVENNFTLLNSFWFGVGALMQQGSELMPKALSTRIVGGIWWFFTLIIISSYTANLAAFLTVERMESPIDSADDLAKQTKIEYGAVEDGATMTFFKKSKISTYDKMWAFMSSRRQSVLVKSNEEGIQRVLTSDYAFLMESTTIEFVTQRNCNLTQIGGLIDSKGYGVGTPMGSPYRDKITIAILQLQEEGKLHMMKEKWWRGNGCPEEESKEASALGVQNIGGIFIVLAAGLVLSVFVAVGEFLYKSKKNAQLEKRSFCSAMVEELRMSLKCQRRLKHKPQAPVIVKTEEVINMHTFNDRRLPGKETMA

[6] = molecular target: T1, Glutamate receptor ionotropic, AMPA; experiment: (§3) Antagonist activity on AMPA receptor expressed on rat motoneurons by its ability to reduce the fast component dorsal root evoked ventral root potential (fDR-VRP); type: functional
[7] = molecular target: Glutamate receptor ionotropic, kainate 1 (Homo sapiens) (UniProt P39086); experiment: Inhibitory effect on glutamate-induced calcium influx at homomeric human GLUK5 receptor expressed in HEK293 cells; type: functional, cell-based
Sequence of Glutamate receptor ionotropic, kainate 1 (Homo sapiens) (P39086 whole entry): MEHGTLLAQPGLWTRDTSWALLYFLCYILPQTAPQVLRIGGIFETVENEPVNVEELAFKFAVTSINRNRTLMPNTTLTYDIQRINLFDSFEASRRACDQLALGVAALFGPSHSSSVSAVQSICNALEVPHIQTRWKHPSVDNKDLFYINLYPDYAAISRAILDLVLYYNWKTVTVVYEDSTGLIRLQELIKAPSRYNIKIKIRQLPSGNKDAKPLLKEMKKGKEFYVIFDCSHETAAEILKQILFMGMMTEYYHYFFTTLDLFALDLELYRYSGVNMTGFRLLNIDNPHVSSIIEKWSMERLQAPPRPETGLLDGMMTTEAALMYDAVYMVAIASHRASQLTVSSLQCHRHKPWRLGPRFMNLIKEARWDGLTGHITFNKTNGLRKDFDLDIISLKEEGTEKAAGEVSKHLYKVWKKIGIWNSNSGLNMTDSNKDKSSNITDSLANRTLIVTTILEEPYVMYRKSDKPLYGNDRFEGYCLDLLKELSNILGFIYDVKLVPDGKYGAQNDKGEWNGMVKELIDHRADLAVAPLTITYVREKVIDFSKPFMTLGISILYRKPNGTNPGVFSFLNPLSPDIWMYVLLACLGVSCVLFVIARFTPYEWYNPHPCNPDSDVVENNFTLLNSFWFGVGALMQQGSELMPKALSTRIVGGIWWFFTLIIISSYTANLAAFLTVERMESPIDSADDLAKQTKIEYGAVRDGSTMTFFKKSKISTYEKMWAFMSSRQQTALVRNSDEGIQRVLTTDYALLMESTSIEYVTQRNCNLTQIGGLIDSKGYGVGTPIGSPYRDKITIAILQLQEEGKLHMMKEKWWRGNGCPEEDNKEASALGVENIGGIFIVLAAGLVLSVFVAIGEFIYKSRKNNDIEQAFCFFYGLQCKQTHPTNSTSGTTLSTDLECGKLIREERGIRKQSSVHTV
Method in brief: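 HEK293 cells stably expressing human GLUK5(Q), calcium fluorescence assay (FLIPR) in presence of concanavalin A. Antagonist added alone first, then with 100 µM glutamate. Curves fitted with slope fixed at 1; Kb from IC50 via Cheng-Prusoff using glutamate EC50 determined in same plate.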

[8] = Inhibitory effect on glutamate-induced calcium influx at homomeric human GLUK5/GLUK6 receptor clone expressed in HEK293 cells; type: functional; method in brief: as §1
[9] = molecular target: Glutamate receptor ionotropic, kainate 1 (Rattus norvegicus, UniProt P22756); experiment: Antagonism on GLUK5 containing kainate induced depolarization of isolated neonatal rat dorsal root C-fibers; type: functional
Sequence of Glutamate receptor ionotropic, kainate 1 (P22756 whole entry): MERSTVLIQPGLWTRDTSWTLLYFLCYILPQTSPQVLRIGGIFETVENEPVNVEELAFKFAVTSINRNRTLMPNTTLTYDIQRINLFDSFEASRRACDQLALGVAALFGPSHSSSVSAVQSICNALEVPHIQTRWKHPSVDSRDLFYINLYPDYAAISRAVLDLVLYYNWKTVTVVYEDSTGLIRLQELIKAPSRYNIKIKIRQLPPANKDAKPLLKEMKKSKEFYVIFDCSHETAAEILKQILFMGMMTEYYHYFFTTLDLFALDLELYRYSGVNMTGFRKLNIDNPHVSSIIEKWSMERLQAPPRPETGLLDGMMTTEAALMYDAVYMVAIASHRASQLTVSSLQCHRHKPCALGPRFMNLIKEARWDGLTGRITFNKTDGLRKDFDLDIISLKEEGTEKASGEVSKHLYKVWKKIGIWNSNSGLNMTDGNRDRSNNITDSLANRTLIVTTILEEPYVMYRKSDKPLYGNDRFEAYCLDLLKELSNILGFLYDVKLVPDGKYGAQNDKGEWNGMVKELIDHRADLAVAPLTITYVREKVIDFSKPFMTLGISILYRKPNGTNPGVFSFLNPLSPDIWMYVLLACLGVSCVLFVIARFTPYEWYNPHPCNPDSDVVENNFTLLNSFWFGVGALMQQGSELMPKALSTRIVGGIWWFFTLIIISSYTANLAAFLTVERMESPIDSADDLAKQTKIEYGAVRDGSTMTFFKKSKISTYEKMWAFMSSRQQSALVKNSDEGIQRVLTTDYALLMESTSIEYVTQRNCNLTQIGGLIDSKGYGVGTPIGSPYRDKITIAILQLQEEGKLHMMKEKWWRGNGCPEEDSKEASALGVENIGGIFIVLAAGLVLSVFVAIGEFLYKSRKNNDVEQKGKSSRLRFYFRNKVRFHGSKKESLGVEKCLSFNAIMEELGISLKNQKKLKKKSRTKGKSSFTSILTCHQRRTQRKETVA

[10] = molecular target: Glutamate receptor ionotropic, kainate 2 (Rattus norvegicus) (UniProt P42260); experiment: as §2; type: cell-based
Sequence of Glutamate receptor ionotropic, kainate 2 (Rattus norvegicus) (P42260 whole entry): as the sequence (P42260 whole entry) above

[11] = molecular target: Glutamate receptor ionotropic, AMPA (Rattus norvegicus, UniProt P19491+P19492+P19493+P19490); experiment: as §3; type: functional

Sequence of Glutamate receptor ionotropic, kainate 1 (Rattus norvegicus) (P22756 whole entry): as the sequence (P22756 whole entry) above

| Compound | Ki [5] | IC50 [6] | Kd [9] | other results |
| --- | --- | --- | --- | --- |
| N[C@H](Cn1ccc(=O)n(CCCC(=O)O)c1=O)C(=O)O |  |  |  | Activity [1]: 22.8%; Ki [2]: > 500 µM; Ki [3]: 149 µM |
| NC(Cn1ccc(=O)n(Cc2ccccc2C(=O)O)c1=O)C(=O)O (racemic) | > 1000 µM | 97.6 µM | 1.09 µM | Kb [4]: 1 µM; Kb [7]: 0.6 µM; Kb [8]: 0.8 µM |
| N[C@@H](Cn1cc(I)c(=O)n(CCC(=O)O)c1=O)C(=O)O | > 100 µM | 13.7 µM | 8.17 µM | Ki [2]: 52.7 µM; Ki [3]: 5 µM |
| N[C@H](Cn1ccc(=O)n(CCC(=O)O)c1=O)C(=O)O | > 100 µM |  |  | Activity [1]: 13.2% |
| N[C@@H](Cn1ccc(=O)n(Cc2cccc(C(=O)O)c2)c1=O)C(=O)O | > 1000 µM |  | 49.1 µM |  |
| N[C@@H](Cn1ccc(=O)n(CCC(=O)O)c1=O)C(=O)O | > 100 µM |  | 73.1 µM |  |
| N[C@H](Cn1ccc(=O)n(Cc2ccccc2C(=O)O)c1=O)C(=O)O | > 1000 µM | > 100 µM | > 100 µM |  |
| N[C@@H](Cn1ccc(=O)n(CC(=O)O)c1=O)C(=O)O |  | 287 µM |  | Ki [3]: 195 µM |
| C=C(C)[C@H]1CN[C@H](C(=O)O)[C@H]1CC(=O)O |  |  |  | Bmax [10]: 1.53 pmol/mg |
| N#Cc1cc2c(cc1[N+](=O)[O-])=NC(=O)C(=O)N=2 | 1.05 µM |  | 1.66 µM |  |
| N[C@@H](Cn1cc(I)c(=O)n(Cc2ccccc2C(=O)O)c1=O)C(=O)O | > 100 µM | 74.1 µM | 0.209 µM |  |
| N[C@@H](Cn1ccc(=O)n(Cc2ccccc2C(=O)O)c1=O)C(=O)O | > 1000 µM | 106 µM | 0.402 µM |  |
| N[C@@H](Cn1ccc(=O)n(Cc2ccc(C(=O)O)cc2)c1=O)C(=O)O | > 100 µM |  | 9.25 µM |  |
| N[C@@H](CNC(=O)NCc1cccc(C(=O)O)c1)C(=O)O |  | > 1000 µM |  |  |
| N[C@@H](Cn1cc([N+](=O)[O-])c(=O)n(CCC(=O)O)c1=O)C(=O)O | > 100 µM | 79.9 µM |  |  |
| N[C@@H](Cn1ccc(=O)n(CCCC(=O)O)c1=O)C(=O)O | > 1000 µM | 136 µM | 60.5 µM | Ki [2]: 96.2 µM; Ki [3]: 17.8 µM |
| Cn1c(=O)ccn(C[C@H](N)C(=O)O)c1=O | > 100 µM |  |  | IC50 [11]: Agonist |
| N[C@@H](Cn1c(=O)ccn(CC(=O)O)c1=O)C(=O)O | > 100 µM |  |  | Ki [2]: > 500 µM; Ki [3]: > 1000 µM |
